INS-1E GSIS act – GLuc luminescence reporter in INS-1E cells, primary screen for activators of glucose-dependent secretion of insulin; INS-1E GLuc reporter insulin secretion, 2-3 h; activation, % at 16.6 µM; actives 0.61% (n = 370,000);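 active means lowest replicate activation of at least 40%, so every replicate reaches that level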;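 further: 0% = median of neutral control wells and 100% = median of IBMX positive control wells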
PAX8 reporter – inhibitors of PAX8-driven TPO luciferase reporter, primary screen, RMG-I cells, single concentration. SteadyGlo, 24 h. inhibition, % at 12.6 µM. actives 1.2% (n = 360,000). AID 652154, 2013;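 active means mean replicate inhibition at least 60% with every replicate also reaching 60%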;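 further: luciferase light reporting Pax8 driven TPO promoter activity; plate controls were median of neutral control wells for no effect and mitoxantrone controls for full effect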
MLL AF4-AF9 inh – inhibitors of AF4 peptide binding to AF9, primary screen, biochemical, AlphaScreen, biotin-AF4 peptide, FLAG-AF9, single point | Protein AF-9 (Homo sapiens), P42568 | inhibition, % at 10 µM | actives 0.47% (n = 350,000) | AID 651704, 2012;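 active means every replicate reaching a set inhibition limit, whatever the replicate mean, cut at about 25% in these data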;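 further: 0% = plate neutral control median and 100% = total signal loss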
Target sequence (P42568 whole entry, looked up): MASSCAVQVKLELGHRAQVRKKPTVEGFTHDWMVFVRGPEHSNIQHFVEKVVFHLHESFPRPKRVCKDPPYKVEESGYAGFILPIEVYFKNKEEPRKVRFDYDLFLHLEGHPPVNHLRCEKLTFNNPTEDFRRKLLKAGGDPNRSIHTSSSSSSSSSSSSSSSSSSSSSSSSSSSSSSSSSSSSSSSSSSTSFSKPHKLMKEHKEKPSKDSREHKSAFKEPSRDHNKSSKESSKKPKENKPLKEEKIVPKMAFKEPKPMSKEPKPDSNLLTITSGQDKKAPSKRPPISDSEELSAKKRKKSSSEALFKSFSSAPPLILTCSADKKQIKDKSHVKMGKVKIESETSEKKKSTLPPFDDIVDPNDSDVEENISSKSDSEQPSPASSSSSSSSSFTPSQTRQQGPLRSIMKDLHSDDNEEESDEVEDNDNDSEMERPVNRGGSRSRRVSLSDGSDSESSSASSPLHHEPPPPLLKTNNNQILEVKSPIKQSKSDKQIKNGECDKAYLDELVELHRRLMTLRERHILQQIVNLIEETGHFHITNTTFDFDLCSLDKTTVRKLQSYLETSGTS
PGC1a acetyl inh – inhibitors of PGC1a acetylation signal, primary screen, cell-based, U2OS, AlphaScreen, inhibitor mode; inhibition, % at 15.6 µM; actives 0.17% (n = 350,000); AlphaScreen anti-acetyl-lysine; with virally co-expressed GCN5 acetyltransferase;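 active means every replicate shows inhibition of at least 40%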;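 further: 0% = neutral control wells and 100% = positive control wells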
Xi reactivation – activators of inactive X chromosome reactivation, primary screen, imaging, XiGFP fibroblasts, GFP high-content imaging, set 2; activation, % at 7.58 µM; actives 0.055% (n = 360,000); XiGFP mouse fibroblasts, % GFP-positive cells imaging, 3 d; cells co-treated with 5-aza-dC sensitizer; scaled so ellipticine positive control = 100%;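 active means mean normalized replicate activation at least 10% and every replicate at or above 10%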;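 further: 0% = median of on-plate neutral control wells and 100% = ellipticine 6 µM median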
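Material: XiGFP fibroblasts, SV40-immortalized; Buffer or medium: DMEM containing 5-aza-dC; Compound dosing: single point; Times: 3 days compound exposure.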
EWS-Fli block – EWS/Fli-driven NR0B1 reporter inhibitors, primary screen, A673 cells, NR0B1 luciferase, luminescence, MLPCN library | AID 651661, 2012 | inhibition, % at 12.6 µM | viability-normalised | actives 0.67% (n = 350,000);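 active means mean inhibition of at least 50% after viability correction, with every replicate also passing that limit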;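 further: firefly luciferase signal divided by Alamar Blue viability fluorescence both relative to DMSO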
* marks the source's active call; other numbers are inactive results; u = inconclusive; x = no result given. Shown are actives, neighbours in structure and some others; about 2.1% of the full set was active somewhere.

SMILES | INS-1E GSIS act | PAX8 reporter | MLL AF4-AF9 inh | PGC1a acetyl inh | Xi reactivation | EWS-Fli block
Fc1ccccc1-c1nc(-c2ccccc2)no1 | x | -115 | x | 3 | x | x
COc1ccc(NC(=O)Nc2cccc3c2O[C@@H](CN(C)Cc2ccc(C(=O)Nc4ccccc4N)cc2)[C@H](C)CN([C@@H](C)CO)C3=O)cc1 | 13 | -6 | -3 | 15 | -1 | -5
Oc1ccccc1/C=N/Nc1nc2ccccc2o1 | 1 | -10 | 7 | 41* | 0 | -51
C[C@@H]1CN([C@H](C)CO)C(=O)c2cc(NC(=O)Cc3ccccc3)ccc2O[C@@H](C)CCCCO[C@@H]1CN(C)Cc1ccccc1 | -29 | 25 | 5 | -16 | 0 | 13
CCCS(=O)(=O)N1CCCC(C(=O)NCCCOC(C)C)C1 (centres undefined) | x | x | x | 64* | x | x
O=C(CCN1CCCCC1)NCC[C@@H]1CC[C@H](NC(=O)C2CCOCC2)[C@@H](CO)O1 | -2 | -15 | -5 | -1 | 0 | -6
N#C[C@H]1[C@H](c2ccc(C#CC3CCCCC3)cc2)[C@@H](CO)N1S(=O)(=O)c1ccccc1 | -2 | 68* | 1 | 15 | 0 | 9
N=c1n(CCN2CCOCC2)c2ccccc2n1CC(O)COc1ccccc1 (centres undefined) | x | x | x | 14 | x | x
CN(C)c1ccc(CNC(=O)C2(C)Cc3c(-c4ccc5c(c4)OCO5)ccnc3O2)cc1 (centres undefined) | 0 | 26 | u | x | 0 | 59*
C[C@@H]1CN([C@H](C)CO)C(=O)Cc2cc(NC(=O)CCC(F)(F)F)ccc2O[C@@H]1CN(C)C(=O)Nc1ccc(C(F)(F)F)cc1 | 2 | -7 | x | -3 | 1 | 4
C[C@@H]1CCCCO[C@@H](CN(C)S(C)(=O)=O)[C@H](C)CN([C@@H](C)CO)C(=O)c2cc(NC(=O)CCC(F)(F)F)ccc2O1 | 18 | -6 | -5 | 7 | 0 | -3
C[C@@H]1CN([C@@H](C)CO)C(=O)c2cc(C3=CCCC3)cnc2O[C@H]1CN(C)C(=O)c1ccncc1 | 20 | x | -2 | -39 | -1 | -6
C[C@@H]1CCCCO[C@H](CN(C)C(=O)Cc2ccccc2)[C@@H](C)CN([C@@H](C)CO)C(=O)c2cc(NC(=O)Nc3ccc(C(F)(F)F)cc3)ccc2O1 | 6 | 79* | -6 | x | 0 | -7
Cc1ccc(S(=O)(=O)N(C)C[C@@H]2OCCCC[C@H](C)Oc3ccc(N(C)C)cc3C(=O)N([C@@H](C)CO)C[C@@H]2C)cc1 | -28 | 73* | u | -4 | 0 | -4
C[C@@H]1CCCCO[C@@H](CN(C)S(=O)(=O)c2ccc(Cl)cc2)[C@H](C)CN([C@H](C)CO)C(=O)c2cc(NC(=O)Cc3ccccc3)ccc2O1 | -18 | 62* | -1 | -3 | -1 | 15
O=S(=O)(Cc1ccccc1)N1CCCCN2[C@H](CO)[C@@H](c3ccc(C#Cc4ccccc4)cc3)[C@@H]2C1 | -3 | 7 | -5 | -9 | 0 | -1
CCN(C[C@@H]1N[C@H](CO)[C@@H]1c1ccc(C2=CCCC2)cc1)C(=O)c1ccccc1 | -16 | 23 | x | -38 | 0 | 5
CCc1cc2c(COC(=O)c3cccc(NS(C)(=O)=O)c3)cc(=O)oc2cc1O | 65* | 10 | -2 | x | 0 | x
C[C@@H]1CN([C@@H](C)CO)C(=O)c2cc(NC(=O)NC3CCCCC3)ccc2O[C@@H](C)CCCCO[C@H]1CN(C)CC1CCCCC1 | 28 | 21 | x | -2 | 0 | 8
COc1cccc(C(=O)NC(=S)N2c3ccccc3CC2C)c1OC (centres undefined) | -20 | 7 | 8 | 0 | 0 | -4
CCCN1C(=O)/C(=C/c2ccc(C)s2)SC1=Nc1ccc(OC)cc1 | 3 | x | x | -6 | x | x
CN(C)C(=O)C[C@@H]1C[C@H]2c3cc(NC(=O)CC4CC4)ccc3O[C@H]2[C@@H](CO)O1 | 13 | -2 | -1 | -3 | 0 | 1
C[C@H]1CN(C)C(=O)Cc2cc(NS(C)(=O)=O)ccc2O[C@H]1CN(C)C | 24 | x | x | x | 0 | x
CO[C@@H]1CN(C)C(=O)c2cc(NC(=O)c3ccc(-c4ccccc4)cc3)ccc2OC[C@H](C)NC[C@H]1C | 15 | 84* | 6 | -6 | 0 | 54*
COc1ccccc1Nc1cc2cc(Br)ccc2c(=O)[nH]1 | -18 | 18 | x | 14 | 0 | 21
SMILES | INS-1E GSIS act | PAX8 reporter | MLL AF4-AF9 inh | PGC1a acetyl inh | Xi reactivation | EWS-Fli block
CCOc1cc(/C=N/NC(=O)C(C)Sc2ccccn2)ccc1O (centres undefined) | 70* | 0 | x | x | 0 | x
Cc1ccc(NC(=O)/C=C/c2ccc([N+](=O)[O-])s2)c(C)c1 | 33 | 98* | 2 | x | 37* | 71*
C[C@H](CO)N1C[C@H](C)[C@@H](CN(C)C(=O)Nc2ccc3c(c2)OCO3)Oc2c(NC(=O)Cc3cn(C)c4ccccc34)cccc2C1=O | -13 | x | x | x | -1 | x
O=C(c1cccc(S(=O)(=O)NCc2ccccc2)c1)N1CCN(c2cccc(C(F)(F)F)c2)CC1 | -40 | 40 | 19 | 0 | 0 | x
COc1ccc(CCNC(=O)COC(=O)c2ccco2)cc1OC | x | 23 | x | -108 | x | x
Cc1ccccc1NC(=S)c1nc2ccccc2[nH]1 | x | -12 | 27* | 2 | 0 | -20
COc1ccc(C2=NN(C(=O)c3ccco3)C(c3cccs3)C2)cc1OC (centres undefined) | 81* | 13 | 6 | -2 | 1 | -11
O=C1C2C3C=CC(C4CC34)C2C(=O)N1/N=C/c1c[nH]c2ccccc12 (centres undefined) | -8 | -54 | -5 | 106* | 0 | -40
O=C(NCc1ccccn1)c1ccccc1OCc1ccc(Cl)cc1Cl | 49* | -1 | 0 | x | 1 | -9
C/C=C/c1ccc([C@@H]2[C@@H](CO)N(C(C)=O)C23CN(C(=O)c2cnccn2)C3)cc1 | 6 | x | 1 | 6 | 0 | 0
C[C@H](CO)N1C[C@H](C)[C@H](CN(C)C(=O)Nc2ccccc2)Oc2c(NS(=O)(=O)c3ccc(F)cc3)cccc2C1=O | -15 | x | -1 | 0 | 0 | -5
CC(C)NC(=O)N1[C@@H]2CN(CC(F)(F)F)C[C@H]1C2c1ccc(Br)cc1 (some centres undefined) | 9 | x | x | x | 0 | x
O=C(Cc1ccncc1)NCC[C@H]1CC[C@@H](NC(=O)Nc2ccc(Cl)cc2)[C@H](CO)O1 | 4 | 6 | 1 | -1 | 0 | -5
CC(C)C#Cc1cnc2c(c1)C(=O)N([C@@H](C)CO)C[C@@H](C)[C@@H](CN(C)C(=O)Nc1cccc(F)c1)O2 | -20 | 23 | 1 | 0 | 0 | 1

Screens as filed in PubChem.
